Data set [1] relates to Human immunodeficiency virus 1. Put plainly: Antiviral activity against HIV1 isolate with RT 103N, 190A mutation relative to wild type. Format: functional.
For data set [2], the system named is Human immunodeficiency virus 1. Nature of the data set: Antiviral activity against HIV1 isolate with RT 103N, 238N mutation relative to wild type. It counts as functional. A digest of the protocol:
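Mutant RT clones built in pNL4-3.Luc.R−E− reporter, VSV-G-pseudotyped, single-round infection of HeLa-JC53 cells (15,000/well, MOI 0.03) with 1:4 serial compound dilutions in DMEM (phenol red-free), 2% FBS, 0.2% final DMSO; 48 h at 37°C, 5% CO2; luciferase chemiluminescence read-out. Fold change in EC50 relative to wild-type virus; mean of two tests.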

The subject of data set [3] is Human immunodeficiency virus 1. Nature of the data set: Antiviral activity against HIV1 isolate with RT K103N-F227L mutation. Format: functional, organism-based. Summed up:
(§1)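 VSV-G-pseudotyped pNL4-3.Luc.R−E− molecular clones carrying the RT mutations, single-round infection of HeLa-JC53 cells (15,000/well) at MOI 0.03. Compounds serially diluted 1:4 in DMSO then in phenol red-free DMEM with 2% FBS, final DMSO 0.2%. Incubated 48 h at 37°C, 5% CO2. Luciferase read-out by chemiluminescence gives the EC50. Fold change is relative to wt virus, mean of two tests.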

The subject of data set [4] is Human immunodeficiency virus 1. Put plainly: Antiviral activity against wild type HIV1 NL4-3 in Hela-JC53 cells in the presence of 40% human serum after 48 hrs. It counts as functional, organism-based. The note with it: Human immunodeficiency virus 1, NL4-3, Hela-JC53, 48 h. A digest of the protocol: (§2)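 HeLa-JC53 cells (1.5 × 10^4) infected with VSV-G-pseudotyped NL4-3.Luci.R−E− reporter virus at MOI 0.03, with 1:4 serial compound dilutions. Heat-inactivated human serum added to final 0–50% on a basal 2% FBS medium. Incubated 48 h at 37°C in 5% CO2. Luciferase read-out; EC50 by nonlinear regression.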

For data set [5], the system named is Human immunodeficiency virus 1. Nature of the data set: Antiviral activity against HIV1 isolate with RT Y181C mutation in Hela-JC-53 cells. It counts as functional.
The test system of data set [6] is Human immunodeficiency virus 1. Put plainly: Antiviral activity against HIV1 NL4-3 with Y188L mutation in Hela-JC53 cells in the presence of 50% human serum after 48 hrs. Format: functional, organism-based. The settings on record: Human immunodeficiency virus 1, NL4-3, Hela-JC53, 48 h. A digest of the protocol:
(§3)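 VSV-G-pseudotyped Y188L NL4-3.Luci.R−E− virus (MOI 0.03) infecting HeLa-JC53 cells (1.5 × 10^4) in phenol red-free DMEM with 2% FBS. Serially diluted compound was added, then heat-inactivated human serum at final 0, 5, 10, 20, 30, 40 or 50%. Cultures ran 48 h at 37°C in 5% CO2, read by Bright-Glo luciferase chemiluminescence. EC50 was taken by nonlinear regression.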

The subject of data set [7] is Human immunodeficiency virus 1. Nature of the data set: Antiviral activity against HIV1 isolate with RT Y188L mutation. Format: functional, organism-based. A digest of the protocol:
as §1

Data set [8] concerns Human immunodeficiency virus 1. Nature of the data set: Antiviral activity against wild type HIV1 NL4-3 in Hela-JC53 cells in the presence of 30% human serum after 48 hrs. The settings on record: Human immunodeficiency virus 1, NL4-3, Hela-JC53, 48 h. Format: functional, organism-based. A digest of the protocol: as §2
Data set [9] concerns Human immunodeficiency virus 1. Nature of the data set: Antiviral activity against wild type HIV1 NL4-3 in Hela-JC53 cells in the presence of 20% human serum after 48 hrs. Format: functional, organism-based. The note with it: Human immunodeficiency virus 1, NL4-3, Hela-JC53, 48 h. A digest of the protocol:
as §2

Data set [10] has as its system Human immunodeficiency virus 1. Nature of the data set: Antiviral activity against HIV1 isolate V106I-Y188L mutant. It counts as functional, organism-based.
The nature of data set [11]: Cmax in dog at 10 mg/kg, iv. Format: ADME, organism-based, Canis lupus familiaris. Further details: dose 10 mg/kg, route intravenous. The note with it: in vivo.
The test system of data set [12] is Human immunodeficiency virus 1. Nature of the data set: Antiviral activity against HIV1 isolate with RT T369I mutation in Hela-JC-53 cells. Format: functional.
Data set [13] in a line: Plasma concentration in dog at 10 mg/kg, iv after 12 hrs. It counts as ADME, organism-based, Canis lupus familiaris. Also on record: dose 10 mg/kg, route intravenous.
The subject of data set [14] is Human immunodeficiency virus 1. Put plainly: Antiviral activity against HIV1 isolate with RT K103N-P225H mutation. Format: functional, organism-based. A digest of the protocol:
as §1

Data set [15] has as its system Human immunodeficiency virus 1. Nature of the data set: Antiviral activity against HIV1 NL4-3 in Hela-JC53 cells in the presence of 10% human serum after 48 hrs. The settings on record: Human immunodeficiency virus 1, NL4-3, Hela-JC53, 48 h. Format: functional, organism-based. A digest of the protocol: as §2
A short description of data set [16]: Bioavailability in dog at 20 mg/kg, po. It counts as ADME, organism-based, Canis lupus familiaris. The note with it: in vivo. A digest of the protocol: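 Dogs given 10 mg/kg i.v. or 20 mg/kg p.o., n = 3 per time point. Plasma sampled predose through 24 h. Bioavailability = (oral AUC0-∞/intravenous AUC0-∞) × 100.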
In data set [17] the test system is Human immunodeficiency virus 1. Nature of the data set: Antiviral activity against HIV1 isolate with RT G190S mutation. Format: functional, organism-based. A digest of the protocol: as §1
Data set [18] in a line: Plasma concentration in dog at 20 mg/kg, po after 12 hrs. Format: ADME, organism-based, Canis lupus familiaris. Further details: dose 20 mg/kg, route oral.
Data set [19] concerns Human immunodeficiency virus 1. Nature of the data set: Antiviral activity against HIV1 isolate with RT F227L mutation in Hela-JC-53 cells. Format: functional.
The test system of data set [20] is Human immunodeficiency virus 2. Put plainly: Inhibition of HIV2(NIH-Z) isolate. It counts as functional, organism-based. Summed up:
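HeLa-JC53-LTR-Luci cells (HIV-1 LTR-driven luciferase) infected with HIV-2 at MOI 0.03, with 1:4 serial compound dilutions (final DMSO 0.2%, 2% FBS medium). Incubated 48 h at 37°C in 5% CO2. Luciferase chemiluminescence read-out.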

Data set [21] relates to Human immunodeficiency virus 1. Nature of the data set: Antiviral activity against HIV1 isolate with RT V106I, D123G, Y181C, F227L, T369I mutation in Hela-JC-53 cells. Format: functional.
Data set [22] in a line: Tmax in dog at 10 mg/kg, iv. The note with it: in vivo. It counts as ADME, organism-based, Canis lupus familiaris. Further details: dose 10 mg/kg, route intravenous.
Data set [23] concerns Human immunodeficiency virus 1. Nature of the data set: Antiviral activity against HIV1 isolate with RT K103N-Y188L mutation. Format: functional, organism-based. Summed up: as §1
The test system of data set [24] is Human immunodeficiency virus 1. Put plainly: Antiviral activity against HIV1 NL4-3 with Y188L mutation in Hela-JC53 cells in the presence of 40% human serum after 48 hrs. The note with it: Human immunodeficiency virus 1, NL4-3, Hela-JC53, 48 h. It counts as functional, organism-based. A digest of the protocol:
as §3

The subject of data set [25] is Human immunodeficiency virus 1. Put plainly: Antiviral activity against HIV1 isolate with RT A98G mutation. Format: functional, organism-based. Summed up:
as §1

Data set [26] concerns Human immunodeficiency virus 1. Nature of the data set: Antiviral activity against HIV1 isolate with RT V106I, D123G, Y181C, F227L mutation in Hela-JC-53 cells. It counts as functional.
The test system of data set [27] is Human immunodeficiency virus 1. Put plainly: Antiviral activity against HIV1 isolate with RT D123G mutation in Hela-JC-53 cells. Format: functional.
The test system of data set [28] is Human immunodeficiency virus 1. Nature of the data set: Antiviral activity against HIV1 isolate with RT V106I mutation. It counts as functional, organism-based. Summed up:
as §1

Data set [29] concerns Human immunodeficiency virus 1. Nature of the data set: Antiviral activity against HIV1 NL4-3 with Y188L mutation in Hela-JC53 cells in the presence of 30% human serum after 48 hrs. The note with it: Human immunodeficiency virus 1, NL4-3, Hela-JC53, 48 h. It counts as functional, organism-based. A digest of the protocol: as §3
The test system of data set [30] is Human immunodeficiency virus 1. Put plainly: Antiviral activity against HIV1 isolate with RT K103N-V108I-A98G mutation. Format: functional, organism-based. A digest of the protocol: as §1
Data set [31] addresses Human immunodeficiency virus type 1 reverse transcriptase (Human immunodeficiency virus 1, UniProt Q72547). Put plainly: Inhibition of HIV1 reverse transcriptase. Summed up:
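E. coli-expressed HIV-1 RT (1 nM) with 16 μg/ml poly(rA)/oligo(dT)18 and 2 μM α-33P-TTP, 0–100 μM inhibitor. Buffer: 50 mM Tris-HCl pH 7.5, 5 mM MgCl2, 1 mM DTT, 60 μg/ml BSA. Run 1 h at 25°C, then TCA/pyrophosphate precipitation and radioactivity counted. IC50 = 50% inhibition of RT activity.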

Data set [32] relates to Human immunodeficiency virus 1. Nature of the data set: Antiviral activity against HIV1 isolate with RT K103N mutation. Format: functional, organism-based. Summed up:
as §1

Data set [33] deals with DNA polymerase beta (Homo sapiens) (UniProt P06746). Put plainly: Inhibition of human DNA polymerase beta upto 45 uM.
For data set [34], the system named is Human immunodeficiency virus 1. Put plainly: Antiviral activity against wild type HIV1 NL4-3 in Hela-JC53 cells in the presence of 5% human serum after 48 hrs. Format: functional, organism-based. The note with it: Human immunodeficiency virus 1, NL4-3, Hela-JC53, 48 h. Summed up:
as §2

In data set [35] the test system is Human immunodeficiency virus 1. Nature of the data set: Antiviral activity against HIV1 isolate with RT K103N-K101Q-P225H mutation. Format: functional, organism-based. Summed up:
as §1

This is an account of results in ChEMBL document CHEMBL1142195, “A novel nonnucleoside analogue that inhibits human immunodeficiency virus type 1 isolates resistant to current nonnucleoside reverse transcriptase inhibitors” (Antimicrob Agents Chemother, 2007).

Molecules are shown by their SMILES. Active and inactive are the calls of the source. The rule behind the calls is not given here.

For the compound `Cc1ccnc2c1NC(=O)c1cccnc1N2C1CC1` [NEVIRAPINE], the Fold change in data set [1] and in data set [2] was greater than 100 in each case.

One may read the EC50 as the midpoint of the concentration-response curve. As usually defined, the Cmax is the maximum level reached in the sampled fluid or tissue. As a reminder, the bioavailability is dose-corrected exposure relative to a reference, in per cent. A high value points to good availability. By Tmax is commonly meant the time at which the peak concentration occurs. Broadly, the IC50 is the midpoint of a concentration-inhibition curve. As for `NS(=O)(=O)c1ccc(NC(=O)CSc2nnc(Br)n2-c2ccc(C3CC3)c3ccccc23)c(Cl)c1`, the EC50 in data set [3] is 0.08 nM; in [4] it was 9.5 nM; in data set [6], 79.9 nM; in [7] it was 0.81 nM; in [8], 8.6 nM; in data set [9] it was 7.1 nM. Moreover, the EC50 in data set [10] came out at 2.27 nM; in data set [14], 0.13 nM; in data set [15], 3.9 nM; in data set [17], 0.23 nM; in data set [23], 1.07 nM; in data set [24] it was 54 nM. The EC50 in data set [25] stood at 0.3 nM; in data set [28] it was 0.09 nM; in [29], 45.9 nM; in data set [30], 0.24 nM; in data set [32], 0.09 nM; in [34], 2.4 nM. In [35], the concentration giving a half-maximal response (EC50) came to 0.11 nM. In addition, the Fold change in data set [5] was determined as 1.9; in data set [12] it was 1.3; in data set [19], 0.7; in [21], 31.2; in data set [26] it was 9.1; in data set [27], 1. The Cmax in data set [11] is 4420 ng/mL. Moreover, the concentration at 12 h in data set [13] stood at 283 ng/mL; in data set [18], 742 ng/mL. In [16], this compound registered a bioavailability of 47.1%. Besides, the outcome in data set [20] and in [33] was inactive. Moreover, in [22], the time to peak (Tmax) is 16.8 min. Further, it took 4 nM to reach half-maximal inhibition in [31] (IC50).
